Reference: ChEMBL document CHEMBL1926562, “Design, synthesis and biological activity of sphingosine kinase 2 selective inhibitors” (Bioorg Med Chem, 2012)
Active and inactive are the calls of the source. The rule behind the calls is not given here.

Assays:
Sphingosine kinase 1 [1] = target: T1, Sphingosine kinase 1 (Homo sapiens, UniProt Q9NYA1); experiment: Inhibition of human SphK1 expressed in baculovirus infected Sf9 insect cells assessed as remaining activity using sphingosine and [gamma-(32)P]-ATP as substrate at 100 uM by scintillation proximity counting
Procedure, shortened: (§1)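 Enzyme source: supernatant (10,000×g) of homogenized Sf9 cells infected with recombinant virus for 72 h, 2-3 μg protein per reaction. Sphingosine substrate at 10 μM for SphK1 and 5 μM for SphK2. Initial screen used inhibitor at 100 μM, with some compounds at 10 μM. Read-out is percent of remaining kinase activity, averaged over three experiments.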

[2] = target: T2, Sphingosine kinase 2 (Mus musculus) (UniProt Q9JIA7); experiment: Inhibition of mouse SphK2 expressed in baculovirus infected Sf9 insect cells assessed as remaining activity using sphingosine and [gamma-(32)P]-ATP at 100 uM by scintillation proximity counting; procedure, shortened: as §1
T2 sequence (whole entry): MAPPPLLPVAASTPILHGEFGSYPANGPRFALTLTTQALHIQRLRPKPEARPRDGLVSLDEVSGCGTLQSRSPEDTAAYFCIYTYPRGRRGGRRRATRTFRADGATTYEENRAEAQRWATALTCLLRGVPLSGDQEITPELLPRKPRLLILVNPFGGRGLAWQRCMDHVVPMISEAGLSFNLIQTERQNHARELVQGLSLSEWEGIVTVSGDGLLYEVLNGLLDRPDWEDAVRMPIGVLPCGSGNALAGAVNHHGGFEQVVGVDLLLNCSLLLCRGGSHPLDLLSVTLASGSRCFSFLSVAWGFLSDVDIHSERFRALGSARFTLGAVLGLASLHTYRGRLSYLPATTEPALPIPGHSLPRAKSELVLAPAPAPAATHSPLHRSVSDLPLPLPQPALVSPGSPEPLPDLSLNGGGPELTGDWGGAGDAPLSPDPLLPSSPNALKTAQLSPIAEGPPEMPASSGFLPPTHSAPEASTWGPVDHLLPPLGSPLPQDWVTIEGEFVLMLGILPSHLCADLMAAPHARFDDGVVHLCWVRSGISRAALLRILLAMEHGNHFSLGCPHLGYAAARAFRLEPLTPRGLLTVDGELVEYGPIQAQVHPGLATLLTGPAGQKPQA

Sphingosine kinase 2 = target: T3, Sphingosine kinase 2 (Mus musculus, UniProt Q9JIA7); experiment: Inhibition of mouse SphK2 expressed in baculovirus infected Sf9 insect cells using sphingosine and [gamma-(32)P]-ATP by scintillation proximity assay
T3 sequence (Q9JIA7 whole entry): T2 sequence (whole entry)

Sphingosine kinase 1 [3] = target: T1, Sphingosine kinase 1; experiment: Inhibition of human SphK1 expressed in baculovirus infected Sf9 insect cells using sphingosine and [gamma-(32)P]-ATP by scintillation proximity assay
Procedure, shortened: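 Ki calculated as Ki = [I]/(K′m/Km – 1), using a sphingosine Km of 10 μM for SphK1 and 5 μM for SphK2. Enzyme came from infected Sf9 cell extract (10,000×g supernatant, 2-3 μg protein).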

[4] = target: T2, Sphingosine kinase 2 (Mus musculus); experiment: Inhibition of mouse SphK2 expressed in baculovirus infected Sf9 insect cells using sphingosine and [gamma-(32)P]-ATP at 10 uM by scintillation proximity counting; procedure, shortened: as §1
[5] = target: T4, Sphingosine kinase 2 (Homo sapiens) (UniProt Q9NRA0); experiment: Inhibition of SphK2 in human U937 cells assessed as change in S1P level by LC/MS analysis; assay type: cell-based; conditions: U-937
T4 sequence (whole entry): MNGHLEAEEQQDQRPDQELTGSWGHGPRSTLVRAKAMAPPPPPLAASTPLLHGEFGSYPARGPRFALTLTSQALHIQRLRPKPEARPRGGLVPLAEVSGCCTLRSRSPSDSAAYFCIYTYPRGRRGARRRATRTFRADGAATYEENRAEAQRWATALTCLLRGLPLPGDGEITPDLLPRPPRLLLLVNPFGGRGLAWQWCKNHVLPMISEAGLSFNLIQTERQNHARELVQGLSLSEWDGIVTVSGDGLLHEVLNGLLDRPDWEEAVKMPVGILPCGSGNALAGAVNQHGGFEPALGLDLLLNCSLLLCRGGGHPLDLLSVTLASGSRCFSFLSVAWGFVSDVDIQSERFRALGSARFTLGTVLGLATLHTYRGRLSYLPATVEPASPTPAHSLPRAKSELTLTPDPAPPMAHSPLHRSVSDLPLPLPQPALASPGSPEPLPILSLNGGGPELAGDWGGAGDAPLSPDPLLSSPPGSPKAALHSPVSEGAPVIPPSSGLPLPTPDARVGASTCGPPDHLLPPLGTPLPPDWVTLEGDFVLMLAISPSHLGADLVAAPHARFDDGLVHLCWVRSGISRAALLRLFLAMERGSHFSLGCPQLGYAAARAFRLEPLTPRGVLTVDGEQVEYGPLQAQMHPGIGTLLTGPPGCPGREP
Procedure, shortened: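 U937 cells were treated with inhibitor, and S1P levels were measured by LC/MS.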

[6] = target: T4, Sphingosine kinase 2 (Homo sapiens); experiment: Inhibition of SphK2 in human U937 cells using FTY720 as substrate assessed as accumulation of FTY720 at 10 uM after 2 hrs by LC/MS analysis; assay type: cell-based; conditions: U-937
Procedure, shortened: (§2)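 Cultured U937 cells were given FTY720 plus 10 μM inhibitor for 2 h, then pelleted by centrifugation. FTY720 and FTY720-P in the cell pellet were measured by LC/MS (C18 reverse phase, water/methanol/formic acid gradient) and reported as moles per million cells. Values are means ± SD of three independent experiments, with significance by unpaired two-tailed t-test.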

[7] = target: T4, Sphingosine kinase 2 (Homo sapiens); experiment: Inhibition of SphK2 in human U937 cells assessed as decrease in ERK phosphorylation after 16 hrs by Western blot analysis; assay type: cell-based; conditions: U-937
Procedure, shortened: (§3)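 U937 cells were incubated with a range of inhibitor concentrations for 16 h, then washed with PBS and Dounce-lysed. Equal protein amounts were run on 10% SDS–PAGE and blotted to nitrocellulose. Blots were blocked in 5% milk/TBS-Tween, probed with antibodies to ERK, p-ERK, Akt, p-Akt and β-actin (1:1000, 1 h), then HRP anti-IgG (1:2000). PD098059 (10 μM) served as ERK-phosphorylation control.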

[8] = target: T4, Sphingosine kinase 2 (Homo sapiens); experiment: Inhibition of SphK2 in human U937 cells using FTY720 as substrate assessed as decrease in phosphorylated FTY720 at 10 uM after 2 hrs by LC/MS analysis; assay type: cell-based; conditions: U-937; procedure, shortened: as §2
[9] = Selectivity ratio of Ki/Km for human SphK1 to Ki/Km for mouse SphK2
Procedure, shortened: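 Selectivity calculated as (Ki/Km)SphK1 divided by (Ki/Km)SphK2, with sphingosine Km taken as 10 μM for SphK1 and 5 μM for SphK2.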

[10] = target: T4, Sphingosine kinase 2 (Homo sapiens); experiment: Inhibition of SphK2 in human U937 cells assessed as decrease in Akt phosphorylation after 16 hrs by Western blot analysis; assay type: cell-based; conditions: U-937; procedure, shortened: as §3
[11] = target: T2, Sphingosine kinase 2 (Mus musculus); experiment: Inhibition of mouse SphK2 expressed in baculovirus infected Sf9 insect cells assessed as remaining activity using sphingosine and [gamma-(32)P]-ATP at 10 uM by scintillation proximity counting; procedure, shortened: as §1

T1 sequence (Q9NYA1 whole entry): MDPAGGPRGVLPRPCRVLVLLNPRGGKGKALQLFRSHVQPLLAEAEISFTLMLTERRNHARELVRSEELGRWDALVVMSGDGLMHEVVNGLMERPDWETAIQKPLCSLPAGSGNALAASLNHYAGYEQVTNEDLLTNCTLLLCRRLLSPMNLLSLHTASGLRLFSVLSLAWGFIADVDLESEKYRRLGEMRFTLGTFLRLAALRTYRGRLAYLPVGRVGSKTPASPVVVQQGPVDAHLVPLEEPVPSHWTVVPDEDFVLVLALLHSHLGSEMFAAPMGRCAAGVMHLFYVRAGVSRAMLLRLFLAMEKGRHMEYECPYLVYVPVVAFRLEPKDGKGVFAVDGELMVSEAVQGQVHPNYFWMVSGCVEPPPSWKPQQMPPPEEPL

| Activity (Sphingosine kinase 1 [1]) [%] | Activity [2] [%] | also measured | SMILES |
| --- | --- | --- | --- |
| 130 | 56.5 | – | CCCCCCCCc1ccc(C2CCC(=NO)CC2)cc1 (stereo unspecified) |
| 65 | 77 | – | CCCCCCCCc1ccc([C@H]2CC[C@H](NC3CC3)CC2)cc1 |
| 69.8 | 5.4 | Ki (Sphingosine kinase 2): 40 µM; Ki (Sphingosine kinase 1 [3]): > 100 µM | CCCCCCCCc1ccc([C@H]2CC[C@@H](NC)CC2)cc1 |
| 25.1 | 3.2 | inhibition [4]: Active | CCCCCCCCc1ccc([C@H]2CC[C@@H]([N+](C)(C)CCC)CC2)cc1 |
| 5.3 | 7.2 | inhibition [5]: inactive; inhibition [6]: Active; inhibition [7]: Dose-dependent effect; Ki (Sphingosine kinase 2): 8 µM; Ki (Sphingosine kinase 1 [3]): 47 µM; inhibition [8]: Active; Selectivity ratio [9]: 2.94; inhibition [10]: Dose-dependent effect | CCCCCCCCc1ccc([C@H]2CC[C@H]([N+](C)(C)CCC)CC2)cc1 |
| 90 | 16.5 | – | CCCCCCCCc1ccc([C@H]2CC[C@@H](NC(C)C)CC2)cc1 |
| 113 | 116 | – | CCCCCCCCc1ccc([C@H]2CC[C@@H](NC3CC3)CC2)cc1 |
| 91.8 | 100 | – | C=CCN[C@H]1CC[C@@H](c2ccc(CCCCCCCC)cc2)CC1 |
| 10.5 | 3 | Ki (Sphingosine kinase 2): 14 µM; Ki (Sphingosine kinase 1 [3]): 70 µM; Selectivity ratio [9]: 2.5 | CCCCCCCCc1ccc([C@H]2CC[C@H]([N+](C)(C)CCO)CC2)cc1 |
| 65.8 | 8.3 | inhibition [4]: Active | CCCCCCCCc1ccc([C@H]2CC[C@@H]([N+](C)(C)C)CC2)cc1 |
| 98.4 | 67.2 | – | CCCCCCCCc1ccc([C@H]2CC[C@@H](NCc3ccccc3)CC2)cc1 |
| 113 | 70.9 | – | CCCCCCCCc1ccc([C@H]2CC[C@H](O)CC2)cc1 |
| 19 | 5.7 | – | C=CCN[C@H]1CC[C@H](c2ccc(CCCCCCCC)cc2)CC1 |
| 83.9 | 50.8 | – | CCCCCCCCc1ccc([C@H]2CC[C@@H](N(C)C)CC2)cc1 |
| 46.3 | 9 | Ki (Sphingosine kinase 2): 27 µM; Ki (Sphingosine kinase 1 [3]): 40 µM; Selectivity ratio [9]: 0.74 | CCCCCCCCc1ccc([C@H]2CC[C@H](N(C)C)CC2)cc1 |
| 101 | 101 | – | CCCCCCCCc1ccc(C2CCC(=CC(=O)OC)CC2)cc1 (stereo unspecified) |
| 77 | 45.9 | – | CCCCCCCCc1ccc([C@H]2CC[C@H](N(C)CCC)CC2)cc1 |
| 24.6 | 23.9 | – | CCCCCCCCc1ccc([C@H]2CC[C@H](NC(C)C)CC2)cc1 |
| 90.7 | 65.5 | – | CCCCCCCCc1ccc([C@H]2CC[C@@H](N(C)CCC)CC2)cc1 |
| 83.9 | 53.3 | – | CCCCCCCCc1ccc([C@H]2CC[C@H](NCc3ccccc3)CC2)cc1 |
| 109 | 100 | – | C#CCN[C@H]1CC[C@H](c2ccc(CCCCCCCC)cc2)CC1 |
| 47 | 25 | Ki (Sphingosine kinase 2): 29 µM; Ki (Sphingosine kinase 1 [3]): 32 µM; Selectivity ratio [9]: 0.55 | CCCCCCCCc1ccc([C@H]2CC[C@H](N)CC2)cc1 |

| Activity (Sphingosine kinase 1 [1]) [%] | Activity [2] [%] | also measured | SMILES |
| --- | --- | --- | --- |
| 15.7 | 7.7 | – | CCCCCCCCc1ccc([C@H]2CC[C@H](NC)CC2)cc1 |
| – | – | Activity [11]: 99% | CCCCCCCCc1ccc(-c2cnc(N)cn2)cc1 |
| 20.5 | 20.1 | – | CCCCCCCCc1ccc([C@H]2CC[C@H](NCCCC)CC2)cc1 |
| 100 | 52.7 | – | CCCCCCCCc1ccc(C2CCC(O)(C[N+](=O)[O-])CC2)cc1 (stereo unspecified) |
| 80.9 | 32.6 | inhibition [4]: Active | CCCCCCCCc1ccc([C@H]2CC[C@@H]([N+](C)(C)CCO)CC2)cc1 |
| 21.6 | 8.5 | Ki (Sphingosine kinase 2): 38 µM; Ki (Sphingosine kinase 1 [3]): 22 µM; Selectivity ratio [9]: 1.23 | CCCCCCCCc1ccc([C@H]2CC[C@H](NCCO)CC2)cc1 |
| – | – | Activity [11]: 87.3% | CCCCCCCCc1ccc(-c2cccc(N3CCNCC3)n2)cc1 |
| 75.6 | 18.3 | – | CCCCCCCCc1ccc([C@H]2CC[C@@H](NCCC)CC2)cc1 |
| – | – | Activity [11]: 93.7% | CCCCCCCCc1ccc(-c2ccc(-n3ccccc3=O)nc2)cc1 |
| 22.4 | 8.9 | – | CCCCCCCCc1ccc([C@H]2CC[C@@H](NCCO)CC2)cc1 |
| 49.1 | 11.5 | Ki (Sphingosine kinase 2): 33 µM; Ki (Sphingosine kinase 1 [3]): > 100 µM | CCCCCCCCc1ccc([C@H]2CC[C@H]([N+](C)(C)C(C)C)CC2)cc1 |
| 100 | 101 | – | C#CCN[C@H]1CC[C@@H](c2ccc(CCCCCCCC)cc2)CC1 |
| 101 | 61.8 | – | CCCCCCCCc1ccc(C2CCC(N)(C#N)CC2)cc1 (stereo unspecified) |
| 100 | 60.6 | – | CCCCCCCCc1ccc([C@H]2CC[C@@H](NCCCC)CC2)cc1 |
| 33 | 23 | – | CCCCCCCCc1ccc([C@H]2CC[C@H](NCc3ccncc3)CC2)cc1 |
| 113 | 101 | – | CCCCCCCCc1ccc([C@H]2CC[C@@H](N(C)C(C)C)CC2)cc1 |
| 15.8 | 5.5 | – | CCCCCCCCc1ccc([C@H]2CC[C@H](NCCC)CC2)cc1 |
| 100 | 66.7 | – | CCCCCCCCc1ccc(C2CCC(=CCO)CC2)cc1 (stereo unspecified) |
| 30.4 | 2.1 | – | C=CC[N+](C)(C)[C@H]1CC[C@H](c2ccc(CCCCCCCC)cc2)CC1 |
| 101 | 10.4 | inhibition [4]: Active | CCCCCCCCc1ccc([C@H]2CC[C@@H]([N+](C)(C)C(C)C)CC2)cc1 |
| 25.7 | 8.3 | – | CCCCCCCCc1ccc([C@H]2CC[C@H]([N+](C)(C)Cc3ccccc3)CC2)cc1 |
